# Source: PubChem
# Sampled rows, rich in hits. Any-hit rate of the full collection: about 4.5%.
# GPR7 antag: human neuropeptides B/W receptor 1 antagonism. P48145. GPR7-expressing cells, fluorescence antagonist assay. inhibition, % at 4.4 µM. 290,000 compounds, 1.1% hits. AID 1861; in the data active = inhibition above about 16%, passing the limit was not always enough;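 note: cells stimulated with the agonist NPW; 0% = agonist with vehicle and 100% = vehicle without agonist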
# TAAR1 antagonist: antagonists of human TAAR1; CHO RD-HGA16 TAAR1, Fluo-8 calcium fluorescence, antagonist; inhibition, % at 3 µM; 360,000 compounds, 1.5% hits; AID 624466;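 active = inhibition above a per-plate cutoff, the mean inhibition of test compounds on that plate plus 3 SD, cut at about 49% in these data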;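 note: 0% = DMSO plus EC80 beta-PEA response and 100% = DMSO alone without agonist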
#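 Material: RD-HGA16 CHO cells with stable hTAAR1 and Gα16; Dosing: single nominal final test compound concentration of 3 µM; Schedule: seeding 17-24 h prior, 75-min 37 °C, 30-min RT dye loading; Detection: kinetic Fluo-8 calcium fluorescence measurement; Measure: % inhibition from peak post-agonist over basal fluorescence ratio; Benchmarks: vehicle and agonist controls.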
# OX1R antag-1: antagonists of human orexin 1 receptor (OX1R). OX1R-expressing cells, FRET antagonist read-out. O43613. inhibition, % at 6.6 µM. 330,000 compounds, 1.8% hits; in the data active = inhibition mostly above about 38%, no sharp cut-off; inactive = mostly below about 40%;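 note: 0% = agonist challenge alone and 100% = reference antagonist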
# Target sequence (O43613 whole entry, looked up): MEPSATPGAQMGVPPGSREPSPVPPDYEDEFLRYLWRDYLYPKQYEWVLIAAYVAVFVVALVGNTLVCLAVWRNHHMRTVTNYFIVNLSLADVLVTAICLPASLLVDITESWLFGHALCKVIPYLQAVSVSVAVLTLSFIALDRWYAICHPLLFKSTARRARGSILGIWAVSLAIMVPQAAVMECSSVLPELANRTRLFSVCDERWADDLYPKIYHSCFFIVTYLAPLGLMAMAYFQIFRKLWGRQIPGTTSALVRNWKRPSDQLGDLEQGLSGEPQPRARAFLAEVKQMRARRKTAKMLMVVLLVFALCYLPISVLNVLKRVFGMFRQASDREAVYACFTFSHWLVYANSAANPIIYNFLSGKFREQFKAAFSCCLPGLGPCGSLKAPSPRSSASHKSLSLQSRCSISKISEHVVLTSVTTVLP
# CHO parental Ca: counter-screen: ATP calcium response change in parental CHO cells | parental CHO-K1, ATP-induced calcium, Fluo-8 fluorescence | inhibition, % at 5.6 µM | 330,000 compounds, 0.63% hits;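 active = inhibition above that plate's mean sample inhibition plus 3 SD, cut at about 26% in these data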;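 note: 0% = ATP-challenged DMSO wells and 100% = DMSO wells without ATP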
#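 test system = CHO parental line | reagent = ATP stimulus | measured by = intracellular calcium via Fluo-8 no-wash fluorescent dye | control set = ATP and no-ATP DMSO wells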
# OX1R antag-2: blocks the human orexin 1 receptor | CHO/OX1R cells, Fluo-8 calcium fluorescence, orexin A | AID 434989 | inhibition, % at 5 µM | 330,000 compounds, 0.43% hits | O43613;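 active = inhibition above its plate's threshold, mean inhibition of all tested compounds on the plate plus 3 SD, cut at about 37% in these data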;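 note: 0% = orexin A challenge wells and 100% = SB-334867-A antagonist wells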
# TAAR1 agonist: human TAAR1 agonism. CHO RD-HGA16 TAAR1, Fluo-8 calcium fluorescence; vehicle wells 0%, saturating PEA agonist 100%. Q96RJ0. activation, % at 3 µM. 360,000 compounds, 0.99% hits. AID 624467;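 active = activation above the mean activation of all test compounds in the run plus 3 SD, cut at about 38% in these data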
#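 Signal – calcium-sensitive Fluo-8 signal, excitation 470-495, emission 515-575 nm · System – RD-HGA16 (CHO) cells co-expressing Gα16 and hTAAR1 · Incubation – 17-24 h seeding, 75 min 37 °C dye, 30 min RT · Compound dosing – 3 µM single concentration · Repeats – no replicates (n 1)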
# GPR7 antag cf: human GPR7 antagonism, confirmation assay. shares compounds with GPR7 antag. GPR7-expressing cells, calcium fluorescence antagonist mode. inhibition, % at 4.4 µM. 2,400 compounds, 52% hits. AID 1952; in the data active = inhibition above about 24%;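 note: stimulated with the GPR7 agonist NPW; 0% = agonist plus vehicle and 100% = vehicle alone without agonist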
# MCHR1 antag: counter-screen for GPR7 antagonists: antagonists of human MCHR1. shares compounds with GPR7 antag. MCHR1-expressing cells, fluorescence antagonist assay. inhibition, % at 4.4 µM. 2,400 compounds, 62% hits; in the data active = inhibition above about 22%;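 note: 0% = vehicle with agonist and 100% = vehicle without agonist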
# * marks the source's active call; other numbers are inactive results; · = not tested or not shown.
SMILES,GPR7 antag,TAAR1 antagonist,OX1R antag-1,CHO parental Ca,OX1R antag-2,TAAR1 agonist,GPR7 antag cf,MCHR1 antag
COc1cccc(/C=N/Nc2ncnc(N)c2[N+](=O)[O-])c1OC,-10,·,38,-7,-8,·,·,·
O=C(c1ccc2c(c1)OCO2)N(CC1CCCO1)C1(C(=O)NC2CCCC2)CCCCC1 (configuration not stated),32*,-7,10,-18,-20,2,31*,17
COc1cc2c(cc1NC(=O)c1ccccc1F)CCCC2,-5,-30,21,-3,-23,1,·,·
O=C(Nc1ccccc1)Nc1ccc(Br)c(Cl)c1,29*,40,55,29*,13,23,50*,57*
Cc1ccc(NC(=O)c2cc3c(CO)cnc(C)c3oc2=Nc2cccc(C(N)=O)c2)cc1,-8,-22,11,-17,-11,2,·,·
Clc1ccc2[nH]c3c(NCC4CCCO4)ncnc3c2c1 (configuration not stated),38*,54*,124*,38*,40,15,8,62*
O=C(c1ccco1)N1CCN(S(=O)(=O)c2ccc(Br)s2)CC1,47*,10,12,-15,-22,8,9,-1
COc1ccc(Oc2cccc3c2S(=O)(=O)N(C2CC2)C[C@@H](COCc2ccccc2)O3)cc1,·,9,·,·,·,-1,·,·
c1ccc(Nc2nnc(-c3ccc4c(c3)OCO4)o2)cc1,·,-26,·,·,·,1,·,·
Cc1ccc(S(=O)(=O)/N=C(\N)Nc2nc(C)c3ccc(C)cc3n2)cc1,11,0,4,-34,-16,-1,·,·
O=C(CN1C(=O)C2C3C=CC(C3)C2C1=O)NC1CCCc2ccccc21 (configuration not stated),30*,3,7,-15,-13,4,-1,6
NCC12CC3CC(C1)CC(c1ccc(Br)cc1)(C3)C2,48*,22,2,-4,-8,42*,29*,33*
CCCC(=O)Nc1c(-c2cccc(C)c2)c(=O)c2ccccc2n1C,1,1,11,-17,-17,1,·,·
CN(C)CCNC(=O)c1c(NC(=O)c2ccccc2)sc2c1CCCC2,2,-7,13,-15,-20,1,·,·
Cc1cc(C)c(S(=O)(=O)N(C)CC(=O)NCc2cccnc2)c(C)c1,2,-9,11,-5,-9,10,·,·
C#CCOCC1CNC(=S)O1 (configuration not stated),·,11,·,·,·,0,·,·
COc1ccc(/C=C2\Oc3cc(OCC(=O)N4CCC[C@H]4C(=O)O)ccc3C2=O)c(OC)c1OC,-2,-8,39,-10,-6,2,·,·
COc1cc(C(=O)Nc2ccc(C)cc2)c2ccccc2n1,30,2,2,-11,-12,1,·,·
O=C(Nc1ccc(-n2nncc2-c2ccco2)cc1)c1cccc(F)c1,39*,35,11,-9,-3,4,62*,49*
COC(=O)[C@]12C[C@H](CC(=O)NCc3ccc(C)o3)C(=O)N(Cc3ccc4c(c3)OCO4)C1=C[C@H](COCc1ccccc1)O[C@@H]2C,·,-22,·,·,·,-1,·,·
CC1CC(C)CN(CCCNC(=O)c2ccc3c(c2)N(Cc2ccccc2)C(=O)c2ccccc2S3=O)C1 (configuration not stated),35*,-4,14,-19,-16,6,23,1
CSc1ccc(CN2CCC2(C)C(=O)NCc2ccc3c(c2)OCO3)cc1 (configuration not stated),·,-15,·,·,·,-1,·,·
COc1ccccc1NC(=O)CSc1nnc(-c2ccc(NC(C)=O)cc2)n1C,-14,-10,-2,6,4,6,·,·
CCOc1cc(/C=C2/COc3ccccc3C2=O)ccc1OCC(=O)N(C)C,24*,-2,·,·,·,1,5,21*
O=C(Cc1cccs1)N(Cc1ccco1)C1(C(=O)NC2CCCC2)CCCCC1,46*,10,18,-16,-9,0,53*,45*
Cc1cc(C)c(C)c(C(=O)C(=O)c2ccccc2)c1,·,6,·,·,·,1,·,·
